According to ChEMBL document CHEMBL2150880, “Discovery and characterization of small molecule inhibitors of the BET family bromodomains” (J Med Chem, 2011):
pEC50, pKd: −log10 of the molar value. The source made the active and inactive calls. The rule behind the calls is not given here.

Legend:
[1] = test system: HepG2; experiment: Induction of human ApoA1 gene expression in stably transfected human HepG2 cells coexpressing luciferase reporter gene at 0.001 to 10 uM after 18 hrs by luminescence assay; assay type: functional, cell-based
In short: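 HepG2 cells stably carrying an ApoA1 promoter–luciferase reporter were incubated 18 h with or without freshly diluted compound in 0.5% DMSO. Bright Glo reagent was then added, and luminescence was read after 10 min with substrate.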

[2] = test system: HepG2; experiment: Induction of human LDL-R gene expression in stably transfected human HepG2 cells coexpressing luciferase reporter gene at 0.001 to 10 uM after 18 hrs by luminescence assay; assay type: functional, cell-based
In short: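 Selectivity counter-screen run in parallel under the same conditions as the ApoA1 reporter: HepG2 cells stably carrying an LDL-receptor promoter–luciferase reporter, 18 h with or without compound in 0.5% DMSO, then Bright Glo luminescence read after 10 min.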

[3] = test system: HepG2; experiment: Induction of human ApoA1 gene expression in stably transfected human HepG2 cells coexpressing luciferase reporter gene after 18 hrs by luminescence assay relative to control; assay type: functional
[4] = target: CREB-binding protein (Homo sapiens, UniProt Q92793); experiment: Binding affinity to CREBBP by isothermal titration calorimetric analysis
Sequence of CREB-binding protein (Q92793 whole entry): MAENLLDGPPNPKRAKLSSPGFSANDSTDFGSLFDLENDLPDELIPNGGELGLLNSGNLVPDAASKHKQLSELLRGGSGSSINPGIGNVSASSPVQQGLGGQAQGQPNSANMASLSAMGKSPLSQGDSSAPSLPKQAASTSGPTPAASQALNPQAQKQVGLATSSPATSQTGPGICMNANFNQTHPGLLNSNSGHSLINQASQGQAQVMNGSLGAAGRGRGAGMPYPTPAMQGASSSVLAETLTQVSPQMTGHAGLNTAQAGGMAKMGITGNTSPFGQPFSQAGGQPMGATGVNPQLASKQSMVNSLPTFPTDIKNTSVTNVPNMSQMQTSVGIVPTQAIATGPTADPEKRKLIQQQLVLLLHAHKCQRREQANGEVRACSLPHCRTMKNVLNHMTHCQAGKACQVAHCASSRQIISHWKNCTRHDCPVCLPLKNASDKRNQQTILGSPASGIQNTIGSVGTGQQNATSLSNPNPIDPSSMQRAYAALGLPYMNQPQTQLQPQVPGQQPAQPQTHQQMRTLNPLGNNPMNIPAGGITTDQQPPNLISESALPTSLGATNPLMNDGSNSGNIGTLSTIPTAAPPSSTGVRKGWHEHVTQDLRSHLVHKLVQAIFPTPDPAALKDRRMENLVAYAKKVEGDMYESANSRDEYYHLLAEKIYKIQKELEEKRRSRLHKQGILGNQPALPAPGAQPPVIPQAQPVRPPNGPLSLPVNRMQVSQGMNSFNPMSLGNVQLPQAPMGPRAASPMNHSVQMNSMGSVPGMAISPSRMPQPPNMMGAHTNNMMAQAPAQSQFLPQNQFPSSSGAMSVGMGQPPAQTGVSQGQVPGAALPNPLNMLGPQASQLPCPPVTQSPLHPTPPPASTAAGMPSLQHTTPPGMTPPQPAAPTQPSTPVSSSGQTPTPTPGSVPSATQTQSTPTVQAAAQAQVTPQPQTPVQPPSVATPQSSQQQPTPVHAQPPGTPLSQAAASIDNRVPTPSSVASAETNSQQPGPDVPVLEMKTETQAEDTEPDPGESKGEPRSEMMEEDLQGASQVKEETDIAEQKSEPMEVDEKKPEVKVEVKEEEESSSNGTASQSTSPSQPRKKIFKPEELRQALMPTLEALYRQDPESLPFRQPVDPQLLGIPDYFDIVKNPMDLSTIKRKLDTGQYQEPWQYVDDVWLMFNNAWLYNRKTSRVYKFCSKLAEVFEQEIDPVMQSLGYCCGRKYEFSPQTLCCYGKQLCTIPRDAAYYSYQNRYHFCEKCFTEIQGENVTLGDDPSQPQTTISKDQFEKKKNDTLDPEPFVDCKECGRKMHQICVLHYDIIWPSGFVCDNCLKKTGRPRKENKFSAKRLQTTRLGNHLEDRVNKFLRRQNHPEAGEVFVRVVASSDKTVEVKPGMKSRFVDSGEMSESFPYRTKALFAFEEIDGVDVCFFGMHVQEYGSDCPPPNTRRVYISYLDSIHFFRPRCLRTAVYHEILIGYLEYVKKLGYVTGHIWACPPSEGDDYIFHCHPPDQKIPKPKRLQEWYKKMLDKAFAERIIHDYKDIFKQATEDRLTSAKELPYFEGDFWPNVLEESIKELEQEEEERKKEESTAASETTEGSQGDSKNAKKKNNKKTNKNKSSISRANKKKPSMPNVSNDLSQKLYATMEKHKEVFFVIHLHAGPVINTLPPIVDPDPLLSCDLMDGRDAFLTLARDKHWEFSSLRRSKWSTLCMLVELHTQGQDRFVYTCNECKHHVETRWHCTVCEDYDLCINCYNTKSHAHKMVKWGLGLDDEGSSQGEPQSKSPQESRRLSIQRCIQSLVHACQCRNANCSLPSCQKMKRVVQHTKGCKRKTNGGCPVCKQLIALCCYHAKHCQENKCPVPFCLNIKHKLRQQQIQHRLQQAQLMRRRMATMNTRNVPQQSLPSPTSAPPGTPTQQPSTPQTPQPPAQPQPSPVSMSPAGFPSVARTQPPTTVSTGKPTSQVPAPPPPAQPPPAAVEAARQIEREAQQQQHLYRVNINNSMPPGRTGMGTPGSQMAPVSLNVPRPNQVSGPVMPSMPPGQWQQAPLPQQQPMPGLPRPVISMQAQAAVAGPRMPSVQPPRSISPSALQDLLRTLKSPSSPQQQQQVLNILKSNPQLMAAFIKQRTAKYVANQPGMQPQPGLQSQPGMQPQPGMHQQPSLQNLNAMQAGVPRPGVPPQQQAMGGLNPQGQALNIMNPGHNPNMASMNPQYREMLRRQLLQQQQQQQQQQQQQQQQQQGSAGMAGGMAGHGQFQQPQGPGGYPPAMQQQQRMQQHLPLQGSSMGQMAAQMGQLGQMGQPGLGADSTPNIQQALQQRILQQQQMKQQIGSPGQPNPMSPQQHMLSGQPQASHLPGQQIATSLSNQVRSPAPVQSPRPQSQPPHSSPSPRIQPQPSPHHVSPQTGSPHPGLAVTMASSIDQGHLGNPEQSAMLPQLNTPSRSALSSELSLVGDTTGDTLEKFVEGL

[5] = test system: HepG2; experiment: Induction of human ApoA1 gene expression in stably transfected human HepG2 cells coexpressing luciferase reporter gene at 1 uM after 18 hrs by luminescence assay relative to control; assay type: functional
[6] = test system: HepG2; experiment: Induction of human ApoA1 gene expression in stably transfected human HepG2 cells coexpressing luciferase reporter gene after 18 hrs by luminescence assay; assay type: functional, cell-based
[7] = target: T1, ATPase family AAA domain-containing protein 2 (Homo sapiens, UniProt Q6PL18); experiment: Binding affinity to ATAD2 by isothermal titration calorimetric analysis
T1 sequence (Q6PL18 whole entry): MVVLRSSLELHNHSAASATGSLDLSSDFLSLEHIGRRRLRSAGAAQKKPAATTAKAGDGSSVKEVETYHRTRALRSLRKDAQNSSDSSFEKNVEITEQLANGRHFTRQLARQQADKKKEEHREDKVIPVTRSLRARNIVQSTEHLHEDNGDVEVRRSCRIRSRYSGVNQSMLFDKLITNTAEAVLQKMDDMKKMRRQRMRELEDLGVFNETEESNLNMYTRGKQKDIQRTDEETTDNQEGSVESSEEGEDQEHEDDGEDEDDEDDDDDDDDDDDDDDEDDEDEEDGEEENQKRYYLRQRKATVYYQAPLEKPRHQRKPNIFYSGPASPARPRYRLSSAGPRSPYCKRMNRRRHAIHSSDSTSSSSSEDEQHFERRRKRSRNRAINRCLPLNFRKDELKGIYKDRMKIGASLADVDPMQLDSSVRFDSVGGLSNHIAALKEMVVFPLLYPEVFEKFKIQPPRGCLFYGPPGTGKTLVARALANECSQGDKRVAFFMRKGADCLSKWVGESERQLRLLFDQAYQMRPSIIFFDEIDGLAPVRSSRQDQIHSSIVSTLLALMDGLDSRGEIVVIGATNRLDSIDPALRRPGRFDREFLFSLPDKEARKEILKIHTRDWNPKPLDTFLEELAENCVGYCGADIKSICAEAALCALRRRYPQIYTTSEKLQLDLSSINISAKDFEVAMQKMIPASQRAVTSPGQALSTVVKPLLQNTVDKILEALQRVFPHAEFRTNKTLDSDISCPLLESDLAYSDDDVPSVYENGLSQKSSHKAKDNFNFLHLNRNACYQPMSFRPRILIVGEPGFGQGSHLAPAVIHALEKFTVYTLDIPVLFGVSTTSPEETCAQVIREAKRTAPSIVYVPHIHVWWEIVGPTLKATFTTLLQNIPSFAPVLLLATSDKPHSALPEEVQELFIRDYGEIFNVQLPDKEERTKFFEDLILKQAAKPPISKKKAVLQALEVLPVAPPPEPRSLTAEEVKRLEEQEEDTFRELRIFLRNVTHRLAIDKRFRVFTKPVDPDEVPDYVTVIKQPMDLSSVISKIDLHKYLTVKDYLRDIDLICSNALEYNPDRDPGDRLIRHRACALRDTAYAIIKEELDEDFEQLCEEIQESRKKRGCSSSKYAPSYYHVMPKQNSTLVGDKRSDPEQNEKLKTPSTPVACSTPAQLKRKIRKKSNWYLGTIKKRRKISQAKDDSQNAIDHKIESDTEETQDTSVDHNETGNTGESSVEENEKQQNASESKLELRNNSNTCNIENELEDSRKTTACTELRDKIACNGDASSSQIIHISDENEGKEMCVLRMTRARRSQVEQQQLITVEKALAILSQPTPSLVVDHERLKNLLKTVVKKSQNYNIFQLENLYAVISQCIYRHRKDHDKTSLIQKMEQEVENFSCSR

[8] = test system: HepG2; experiment: Induction of human ApoA1 protein synthesis in human HepG2 cells assessed as neosynthesised radiolabeled protein secretion after 6 hrs by SDS PAGE analysis in presence of [35S]methionine; assay type: functional, cell-based
In short: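 Confluent HepG2 cells were exposed to compound for 48 h in BME with 1% FCS. Compound was re-added in Met/Cys-depleted RPMI-1640 containing 35S-methionine for 6 h at 37 °C. Secreted labelled proteins were separated on 5–12% SDS-PAGE, and ApoA1 was quantified by phosphorimaging.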

Row | Structure (SMILES) | Activity [1] | Activity [2] | fold change (FC) [3] | pKd [4] | fold change (FC) [5] | Activity [6] | pEC50 ([6]; HepG2, 18 h) | pKd [7] | Activity [8]
1 | CCNC(=O)C[C@H]1N=C(c2ccc(Cl)cc2)c2cc(OC)ccc2-n2c(C)nnc21 | inactive | inactive |  |  |  |  |  |  | 
2 | Cc1nnc2n1-c1ccccc1C(c1ccccc1)=NC2NC(=O)OCc1ccccc1 (configuration not stated) |  | inactive | 4.5 | < 4.30 | 3 | Dose-dependent effect | 6.36 | < 4.30 | 
3 | CCNC(=O)C[C@@H]1N=C(c2ccc(Cl)cc2)c2cc(OC)ccc2-n2c(C)nnc21 |  | inactive |  |  |  | Dose-dependent effect |  |  | Active
